Source: PubChem (several laboratories)
Most compounds without a hit are left out; they make up all but 27% or so of the library.
Cav3 T inh: blocks human Cav3.2 T-type calcium channel; B-score at 10 µM; O95180; actives 4% (n = 100,000); AID 449739; Cav3.2-expressing cells, Fluo-4 calcium fluorescence FDSS; hits give low values;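 active means single-dose well whose peak fluorescence ratio is a statistical outlier from its plate by either plate-standardised score or position-corrected B-score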
CYP2C19 inh: inhibitors of human CYP2C19 | P33261 | CYP2C19 Supersomes, luciferin-H EGE luminescence, 30 min | inhibition, % at 5 µM | actives 21% (n = 96,000) | AID 778;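 active means CYP2C19 inhibition above a set limit at 5 µM in the primary screen, cut at about 50% in these data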;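 further: plate controls were negative control wells for no effect and 2.5 mM tranylcypromine positive control for full effect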
Target sequence (P33261 whole entry, looked up): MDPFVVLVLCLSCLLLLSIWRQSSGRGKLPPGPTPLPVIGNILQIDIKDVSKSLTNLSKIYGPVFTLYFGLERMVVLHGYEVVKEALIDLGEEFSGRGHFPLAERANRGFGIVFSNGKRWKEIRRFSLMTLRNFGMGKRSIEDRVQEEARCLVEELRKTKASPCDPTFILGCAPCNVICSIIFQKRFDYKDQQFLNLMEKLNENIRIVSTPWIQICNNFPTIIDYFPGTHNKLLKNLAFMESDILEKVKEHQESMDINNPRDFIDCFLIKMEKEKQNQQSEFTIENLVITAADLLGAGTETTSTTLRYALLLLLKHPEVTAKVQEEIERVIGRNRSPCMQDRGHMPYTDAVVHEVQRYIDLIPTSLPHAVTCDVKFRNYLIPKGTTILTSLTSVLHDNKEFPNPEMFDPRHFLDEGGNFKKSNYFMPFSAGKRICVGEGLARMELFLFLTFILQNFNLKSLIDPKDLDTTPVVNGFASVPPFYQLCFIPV
CYP2C9 inhib: inhibitors of human CYP2C9; P11712; CYP2C9 Supersomes, luciferin-H conversion, luminescence; inhibition, % at 5 µM; actives 20% (n = 96,000); AID 777;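 active means blocking of liver enzyme CYP2C9 beyond about 50% at 5 µM, limit read from the data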
HIV Rev-RRE inh: disrupts HIV-1 Rev binding to RRE RNA; inhibition, % at 8 µM; P05866; Rev peptide-RRE RNA binding, FRET; AID 704; actives 0.79% (n = 97,000);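 active means inhibition above the screen-wide mean plus 3 SD, cut at about 35% in these data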;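 further: 0% = median DMSO wells and 100% = median Neomycin B control wells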
Target sequence (P05866 whole entry, looked up): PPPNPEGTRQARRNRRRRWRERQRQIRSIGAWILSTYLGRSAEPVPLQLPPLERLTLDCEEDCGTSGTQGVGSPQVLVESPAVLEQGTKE
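System: Cy5-labelled duplex RRE RNA binding fluorescein-labelled HIV Rev peptide; Signal: fluorescein-to-Cy5 FRET, 480 nm excitation; Also added: labelled Rev peptide; Compound: one concentration, 8 µM nominal; Buffer or medium: HEPES pH 7.5 salt buffer with EDTA; Read-out: % inhibition of FRET ratio versus controls; Schedule: 5 min preincubation and 15 min binding, 25 °C.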
CYP2C19 activ: cytochrome P450 2C19 (human) activation; recombinant CYP2C19, luciferin-H EGE luminescence; hits give high values; 0 = fully inhibited enzyme, 1 = untreated enzyme; activation factor at 5 µM; 96,000 tested, under 10 active; AID 1025;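 active means activation factor of at least 2 at 5 µM in the primary screen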;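 further: 0 = wells with 2.5 mM tranylcypromine and 1 = vehicle-only wells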
CYP2C9 activ: CYP2C9 (human) activation; P11712; recombinant CYP2C9, luciferin-H conversion, luminescence; hits give high values; factor 1 = untreated enzyme, 0 = blocked; activation factor at 5 µM; actives 1.4% (n = 96,000); AID 1024;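 active means activation factor of 2 or more for CYP2C9 at a 5 µM dose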;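 further: 0 = sulfaphenazole-blocked wells and 1 = vehicle-only wells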
* = called active by the depositor; nt = no result given.

SMILES	Cav3 T inh	CYP2C19 inh	CYP2C9 inhib	HIV Rev-RRE inh	CYP2C19 activ	CYP2C9 activ
CCOc1ccccc1Nc1nc(-c2sc(NC(=O)c3ccco3)nc2C)cs1	-0.0146	3.8	58.6*	-0.6	1	0.4
C=CCn1c(SCC(=O)NC2CCS(=O)(=O)C2)nc2scc(C3CC3)c2c1=O (stereo unspecified)	-0.0588	35.7	72.1*	3.4	0.6	0.3
CCOc1ccc(OCC)c(-c2c(=O)n(OCc3ccccc3Br)c3ccccc3[n+]2[O-])c1	-3.46	74.3*	38.2	1.1	0.3	0.6
COc1cccc(C(=O)NCc2cccnc2)c1	0.804	21.2	-19.3	nt	0.8	1.2
CCOC(=O)c1ccc(Nc2cc(C)nc(-c3ccccc3O)n2)cc1	-0.256	35.8	56.9*	nt	0.6	0.4
CCOC(=O)C1CCN(C(=O)c2ccc(SC)cc2OC)CC1	0.105	98.8*	-37.9	-1.3	0	1.4
COC(=O)COn1c(-n2nc(C)cc2C)nc2ccccc2c1=O	-0.175	-2.0	22.2	-4.2	1	0.8
CC(C)C(=O)N(c1ccc2oc(=O)sc2c1)S(=O)(=O)c1ccccc1	0.301	6.6	2.8	3.9	0.9	1
COC(=O)CCCCCN1C(=O)NC(C2CC2)C(C(=O)OCc2ccccc2)=C1C (stereo unspecified)	-0.967	nt	nt	nt	nt	nt
CC1CCC2(CC1)Nc1ccccc1C(=O)N2c1ccccc1 (stereo unspecified)	-0.73	37.4	47.9	5.5	0.6	0.5
CCOC(=O)C1(C(=O)OCC)CC1c1ccccc1 (stereo unspecified)	-0.145	41.0	9.1	5.1	0.6	0.9
COc1ccc(NC(=O)COC(=O)c2c(-c3ccccc3)noc2C)cc1	0.358	52.8*	27.0	-0.4	0.5	0.7
Cc1ccc(C2C(C=Nc3c(C)n(C)n(-c4ccccc4)c3=O)=C(c3ccccc3)Oc3ccccc32)cc1 (stereo unspecified)	-1.13	18.1	14.0	4.5	0.8	0.9
CCC(C)NS(=O)(=O)c1ccc(OCC(=O)N2CCC(C)CC2)cc1 (stereo unspecified)	0.349	nt	nt	1.7	nt	nt
COc1cc(C)c(N)cc1C(C)C	0.424	88.4*	56.8*	2.5	0.1	0.4
CC(C)c1[nH]nc2c1C(c1cccc(OC(=O)N3CCOCC3)c1)C(C#N)=C(N)O2 (stereo unspecified)	1.36	-5.6	3.0	0.1	1.1	1
Cc1cc(NC(=O)CSc2c3c(nc4ccccc24)CCC3)no1	nt	54.8*	55.7*	-2.9	0.5	0.4
CC1=CC(C)C2C(=O)N(CCCN(C)C)C(=O)C2C1 (stereo unspecified)	-0.135	-3.2	-9.3	6.8	1	1.1
O=C(CS(=O)(=O)c1c[nH]c2ccccc12)NC1CCCCC1	0.914	50.9*	-66.0	6.2	0.5	1.7
CCOc1ccc(CCNC(=O)CCCN2C(=O)c3ccccc3C2=O)cc1OCC	0.595	3.3	19.8	3.8	1	0.8
O=C(COc1ccc(Br)cc1)N1CCCCCC1	0.44	93.6*	31.3	-0.9	0.1	0.7
CN(C)C(=O)c1ccc(COc2ccccc2Br)o1	-2.67	83.0*	26.4	2.6	0.2	0.7
COc1ccc(S(=O)(=O)N(C)CC(=O)Nc2ccccc2SC)cc1Cl	-1.33	31.4	-188.0	5.2	0.7	2.9*
CC(C)c1cc(C(=O)Nc2cc(Cl)ccc2O)no1	-0.00246	13.5	50.1*	0.7	0.9	0.5
CC(C)c1noc2ncc(C(=O)c3cc(Cl)cc(Cl)c3O)cc12	-6.53*	81.3*	99.9*	17.2	0.2	0
SMILES	Cav3 T inh	CYP2C19 inh	CYP2C9 inhib	HIV Rev-RRE inh	CYP2C19 activ	CYP2C9 activ
O=S(=O)(c1ccccc1)N1CCN(Cc2cccc(Cl)c2)CC1	-1.41	70.1*	60.8*	4.0	0.3	0.4
CCOc1cc(-c2cc(-c3ccc(N)cc3)nc(N)c2C#N)ccc1O	0.188	69.5*	88.8*	8.4	0.3	0.1
Cc1ccc(NC(=O)COc2ccc(-n3cnnn3)cc2)cc1C	0.752	nt	nt	0.8	nt	nt
CC(=O)c1c(OCC(=O)O)ccc2c(C)cc(=O)oc12	0.585	-24.2	-20.7	13.3	1.2	1.2
CCCC(=O)N1c2ccccc2C(N(C(C)=O)c2ccccc2)CC1C (stereo unspecified)	nt	17.2	20.8	4.0	0.8	0.8
COc1ccc(CN2CC[C@H]3C=CC[C@@H](C(=O)Nc4ccc(Cl)c(C(F)(F)F)c4)[C@H]3C2=O)cc1OC	-2.7	nt	nt	nt	nt	nt
Cc1cc(C)nc(SCNC(=O)c2ccc(Cl)cc2)n1	-0.0367	90.6*	-63.2	-0.4	0.1	1.6
O=C(O)CCc1ccc(-c2ccc(Br)cc2)n1Cc1ccco1	-2.72	26.5	-8.2	5.0	0.7	1.1
COc1cccc(NC(=O)CC2(CC(=O)O)CCCC2)c1	0.636	22.1	25.4	9.1	0.8	0.7
CCOC(=O)C1CCCN(C(=O)CCc2ccccc2)C1 (stereo unspecified)	0.0466	36.3	17.7	-1.1	0.6	0.8
O=c1[nH]c(CSc2nnc(COc3ccccc3)n2-c2ccccc2)nc2ccccc12	-3.94*	85.1*	89.9*	1.7	0.1	0.1
CCOc1ccc2nc(C)cc(Nc3ccc4c(c3)OCCO4)c2c1	-1.67	34.0	12.4	-1.9	0.7	0.9
CCCSc1nc(NCc2ccco2)c2c3c(sc2n1)COC(C)(C)C3	-5.64*	39.1	55.9*	12.5	0.6	0.4
COc1ccc(-c2cc(C(F)(F)F)nc(SCC(=O)NCc3cccs3)n2)cc1	-2.13	-12.3	39.9	3.3	1.1	0.6
O=c1[nH]c2ccc(Cl)cc2c(-c2ccccc2)c1N1CCN(c2ccccn2)CC1	-0.361	-7.7	38.8	nt	1.1	0.6
CC1CCCN(Cc2cccc(Oc3ccccc3)c2)C1 (stereo unspecified)	0.444	67.3*	11.3	-1.7	0.3	0.9
O=C(c1ccc(Cl)cc1)C1CCN(C(=O)C2CC2)CC1	0.81	82.7*	1.9	2.6	0.2	1
Cc1ccc2nc(Cc3ccc(N)cc3)[nH]c2c1	-0.0474	82.3*	9.9	6.2	0.2	0.9
CCSc1nc2c(cnn2-c2ccc(C)c(C)c2)c(=O)[nH]1	0.00827	34.3	0.4	3.1	0.7	1
CCOC(=O)CC(=O)CSC1=C(C#N)C(c2ccccc2OC)CC(=O)N1 (stereo unspecified)	nt	62.2*	62.7*	0.7	0.4	0.4
C=CCNC(=O)c1ccc(N(CC=C)S(C)(=O)=O)cc1	-0.3	nt	nt	6.4	nt	nt
Cc1ccc(C(=O)C2=C(O)C(=O)N(c3ncccn3)C2c2cccc(Cl)c2)o1 (stereo unspecified)	nt	-1.1	29.3	nt	1	0.7
Cc1nnc(SCC(=O)NC(=O)NCc2ccco2)n1Cc1ccccc1	-0.0441	16.5	66.8*	2.4	0.8	0.3
CN1C(=O)CC(N2CCN(c3ccc(Cl)c(Cl)c3)CC2)C1=O (stereo unspecified)	-0.101	47.2	17.0	-0.6	0.5	0.8
COc1cccc(-c2csc3nnc(SCC(=O)NCc4cccs4)n23)c1	0.0196	59.1*	39.5	1.1	0.4	0.6
Cc1cc(NC(=O)CSc2ncnc3ccccc23)no1	0.344	21.6	22.0	2.5	0.8	0.8
